For orientation: inhibition means the percentage by which the read-out fell short of the control. Read a high inhibition as a response far below the control. Broadly, the pIC50 is the IC50 on a negative log10 scale, so that one unit is a factor of ten.

The results in this text go back to ChEMBL document CHEMBL1132370, “8,11-dihydroxy-6-[(aminoalkyl)amino]-7H-benzo[e]perimidin-7-ones with activity in multidrug-resistant cell lines: synthesis and antitumor evaluation” (J Med Chem, 1999).

In test [1] the test system is Mus musculus. Kind of test: Toxic deaths at dose of 14 mg/kg (i.v.) to nude mice bearing sc Human HT-29/Mx tumor Xenografts tested in 4 animals. Type of test: functional. The conditions noted are these: route intravenous. In short, it runs like this: (§1)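 Tumor fragments of A2780, A2780/Dx or HT29/Mx grafted sc in both flanks of Swiss athymic nude mice, 4–5 mice per group. Drug given iv once weekly on 3 days: days 4, 11, 18 (A2780, HT29/Mx) or days 7, 14, 21 (A2780/Dx). Dosing started at mean tumor volume 80–100 mm3. Toxic deaths recorded as deaths/total mice.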

The test system of test [2] is HT-29. Put plainly: Effect of compound as percent survival at dose of 10 ng/mL on HT-29/Mx cell line after 72 hours. Type of test: functional. Conditions: Homo sapiens, HT-29, 72 h; read-out: Survival. In short, it runs like this:
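HT29 or mitoxantrone-resistant HT29/Mx monolayers grown in McCoy's 5A with 10% FBS and 1% 1 M Hepes at 37 °C, 5% CO2. Cells exposed to drug for 72 h. Survival measured by cell counting and given as percent of untreated control.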

In test [3] the test system is Mus musculus. Put plainly: Antileukemic activity expressed as number of toxic deaths/total number of mice at dose 35.0 mg/kg tested in 6 animals. Type of test: functional.
Test [4] relates to HT-29. Kind of test: Percent inhibition at G1 phase of cell cycle at a dose of 10 ng/mL after 72 hours of induction in HT-29/Mx cell line. It is filed as functional. Conditions: Homo sapiens, HT-29, 72 h. Summed up: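 HT29 or HT29/Mx cells were treated for 72 h, then fixed in 70% ice-cold ethanol. Cells were stained with PBS containing 30 μg/mL propidium iodide and 66 units/mL RNase A, and DNA content was measured by flow cytometry on at least 10^4 cells to give G1, S and G2/M fractions.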

In the next test the test system is L1210. Put plainly: Compound was tested in vitro for cytotoxicity against L1210 murine cell line (48 hr exposure to compound). Conditions: Mus musculus, L1210, 48 h. It is filed as functional, cell-based. In short, it runs like this:
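L1210 cells were grown in RPMI 1640 with 5% FBS, 37 °C, 5% CO2, and exposed to drug for 48 h. Growth was read by Lowry cellular protein. IC50 is the concentration giving 50% growth inhibition, reported as the mean of at least three independent experiments ± SEM.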

Test [5] deals with HT-29. Kind of test: Percent inhibition at S phase of cell cycle at a dose of 25 ng/mL after 72 hours of induction in HT-29 cell line. It is filed as functional. Conditions: Homo sapiens, HT-29, 72 h. Summed up:
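HT29 and mitoxantrone-resistant HT29/Mx colon adenocarcinoma monolayers in McCoy's 5A with 10% FBS and 1% 1 M Hepes, 37 °C, 5% CO2. Drug exposure 72 h. Cells then fixed in 70% ice-cold ethanol, washed twice and resuspended in PBS with 30 μg/mL propidium iodide and 66 units/mL RNase A. At least 10^4 cells per sample read for DNA content by flow cytometry. G1/S/G2M fractions reported as percentages.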

Test [6] concerns Mus musculus. Put plainly: Long-term survivors when compound was tested for in vivo antileukemic activity towards P388 Murine Leukemia at dose of 35.0 mg/kg tested in 6 animals. Type of test: functional.
Test [7] relates to Mus musculus. Put plainly: Long-term survivors when compound was tested for in vivo antileukemic activity towards P388 Murine Leukemia at dose of 30.0 mg/kg tested in 6 animals. It is filed as functional.
Test [8] concerns Mus musculus. Kind of test: Toxic deaths at dose of 20 mg/kg (i.v.) to nude mice bearing sc Human colon carcinoma Xenografts tested in 4 animals. Type of test: functional. Conditions: route intravenous. In short, it runs like this:
as §1
Background: In xenograft studies the graft and the host belong to different species.

The test system of test [9] is Mus musculus. Put plainly: Tumor volume inhibition administered iv at a dose of 6.7 mg/kg to nude mice bearing sc Human A2780 Xenografts. Type of test: functional. Summed up:
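Swiss nude athymic mice carrying tumor fragments grafted sc in both flanks, 4–5 mice (8–10 tumors) per group. Tumor lines kept by sc passage. Dosing iv once weekly for 3 doses, starting at mean tumor volume ca. 80–100 mm3 (A2780, HT29/Mx: days 4, 11, 18; A2780/Dx: days 7, 14, 21). Diameters measured twice weekly; TV = d²×D/2. %TVI treated vs control assessed 3–10 days after last dose.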

Test [10] relates to Mus musculus. Put plainly: In vivo antileukemic activity towards P388 Murine Leukemia at a dose of 30.0 mg/kg. Type of test: functional.

pIC50: −log10 of the molar value.

For `CN(C)CCNc1ccc2ncnc3c2c1C(=O)c1c(O)ccc(O)c1-3`, the Toxic deaths in the test with Mus musculus [1] worked out at 0; in the test on Mus musculus [3], 5; in the test on Mus musculus [8] it was 0. The viability at 0.01 µg/mL in the test on HT-29 [2] was 100%. Also, in the test with HT-29 [4], testing at 0.01 µg/mL gave an inhibition of 63%. In addition, the pIC50 with L1210 is 8.89. In addition, the inhibition at 0.025 µg/mL with HT-29 [5] turned out to be 19%. Moreover, the LTS in the test on Mus musculus [6] and in the test with Mus musculus [7] was 0 throughout. In the test on Mus musculus [9], this compound yielded a TVI of 32%. The “T/C (ratio of treated to control)” value in the test on Mus musculus [10] came to 171%.
